Experiments:
[1] = target: T1, Cytochrome P450 11B2, mitochondrial (Homo sapiens, UniProt P19099); assay: Inhibition of human CYP11B2 expressed in hamster V79MZ cells using [1,2-3H]-11-deoxycorticosterone as substrate after 6 hrs by HPLC analysis; assay type: ADME, cell-based
T1 sequence (P19099 whole entry): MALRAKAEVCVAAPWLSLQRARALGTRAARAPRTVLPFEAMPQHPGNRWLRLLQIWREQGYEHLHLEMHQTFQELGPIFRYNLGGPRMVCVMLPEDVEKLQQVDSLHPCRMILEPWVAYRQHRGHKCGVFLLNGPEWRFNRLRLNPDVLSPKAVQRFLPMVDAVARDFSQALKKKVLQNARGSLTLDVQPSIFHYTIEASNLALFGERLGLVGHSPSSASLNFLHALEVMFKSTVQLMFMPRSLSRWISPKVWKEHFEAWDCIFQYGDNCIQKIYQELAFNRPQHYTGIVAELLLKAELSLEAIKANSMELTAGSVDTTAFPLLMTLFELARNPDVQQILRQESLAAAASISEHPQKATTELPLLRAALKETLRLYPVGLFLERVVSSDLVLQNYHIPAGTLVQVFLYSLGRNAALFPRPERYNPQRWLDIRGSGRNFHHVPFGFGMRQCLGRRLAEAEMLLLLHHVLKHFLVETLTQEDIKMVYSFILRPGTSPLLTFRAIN
In short: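 V79MZ cells expressing recombinant human CYP11B1 or CYP11B2, or rat CYP11B1, incubated with [1,2-³H]-11-deoxycorticosterone (100 nM) and inhibitor over a range of concentrations; ketoconazole as reference.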

[2] = target: T2, CYP17A1 (Homo sapiens, UniProt P05093); assay: Inhibition of human CYP17A1 expressed in Escherichia coli membranes at 2 uM using [3H]-progesterone as substrate after 30 mins in presence of NADPH by HPLC analysis relative to control; assay type: ADME, cell membranes; settings: Escherichia coli membranes expressing human CYP17A1, probe [3H]-progesterone
T2 sequence (P05093 whole entry): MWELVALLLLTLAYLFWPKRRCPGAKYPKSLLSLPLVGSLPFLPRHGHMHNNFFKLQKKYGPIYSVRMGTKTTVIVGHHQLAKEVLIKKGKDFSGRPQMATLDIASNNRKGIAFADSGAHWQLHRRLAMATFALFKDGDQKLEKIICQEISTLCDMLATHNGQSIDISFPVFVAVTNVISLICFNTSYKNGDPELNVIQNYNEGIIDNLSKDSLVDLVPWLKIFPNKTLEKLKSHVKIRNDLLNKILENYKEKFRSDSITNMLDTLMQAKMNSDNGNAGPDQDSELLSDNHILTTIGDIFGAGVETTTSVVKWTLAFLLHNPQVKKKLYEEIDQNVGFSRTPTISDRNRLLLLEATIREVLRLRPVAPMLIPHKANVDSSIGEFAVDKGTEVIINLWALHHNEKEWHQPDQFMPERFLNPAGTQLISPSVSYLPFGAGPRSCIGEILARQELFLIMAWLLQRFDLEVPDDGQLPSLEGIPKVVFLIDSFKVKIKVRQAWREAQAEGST
In short: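 Human CYP17A1 expressed in E. coli; [³H]-progesterone (25 µM) as substrate with NADPH cofactor; test compounds at 2 µM; abiraterone and ketoconazole as references.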

[3] = target: T3, CYP19A1 (Homo sapiens, UniProt P11511); assay: Inhibition of human placental microsomal CYP19A1 at 2 uM using [1beta-3H]-androstenedione as substrate after 20 mins in presence of NADPH by scintillation spectrometric method relative to control; assay type: ADME; settings: placental microsomes, probe [1beta-3H]-androstenedione
T3 sequence (P11511 whole entry): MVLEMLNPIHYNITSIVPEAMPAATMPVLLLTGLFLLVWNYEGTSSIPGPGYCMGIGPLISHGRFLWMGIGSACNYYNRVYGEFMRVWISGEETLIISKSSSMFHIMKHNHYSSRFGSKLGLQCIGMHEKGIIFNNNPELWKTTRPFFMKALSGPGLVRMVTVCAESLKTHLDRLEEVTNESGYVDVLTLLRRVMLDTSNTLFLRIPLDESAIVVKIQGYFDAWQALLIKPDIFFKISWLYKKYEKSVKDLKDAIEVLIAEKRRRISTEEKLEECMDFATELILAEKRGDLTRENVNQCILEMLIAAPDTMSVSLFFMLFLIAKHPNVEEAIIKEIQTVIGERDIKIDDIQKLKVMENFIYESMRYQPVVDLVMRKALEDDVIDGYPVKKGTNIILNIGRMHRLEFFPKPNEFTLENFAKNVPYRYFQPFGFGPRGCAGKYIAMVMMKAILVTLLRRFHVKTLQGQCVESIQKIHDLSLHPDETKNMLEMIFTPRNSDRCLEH
In short: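 Human placental microsomal CYP19A1; [1β-³H]androstenedione (500 nM) as substrate; test compounds at 2 µM; fadrozole and aminoglutethimide as references.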

[4] = target: T4, CYP1A2 (Homo sapiens, UniProt P05177); assay: Inhibition of recombinant human CYP1A2 expressed in baculovirus infected insect cell microsomes at 1 uM relative to control; assay type: ADME
T4 sequence (P05177 whole entry): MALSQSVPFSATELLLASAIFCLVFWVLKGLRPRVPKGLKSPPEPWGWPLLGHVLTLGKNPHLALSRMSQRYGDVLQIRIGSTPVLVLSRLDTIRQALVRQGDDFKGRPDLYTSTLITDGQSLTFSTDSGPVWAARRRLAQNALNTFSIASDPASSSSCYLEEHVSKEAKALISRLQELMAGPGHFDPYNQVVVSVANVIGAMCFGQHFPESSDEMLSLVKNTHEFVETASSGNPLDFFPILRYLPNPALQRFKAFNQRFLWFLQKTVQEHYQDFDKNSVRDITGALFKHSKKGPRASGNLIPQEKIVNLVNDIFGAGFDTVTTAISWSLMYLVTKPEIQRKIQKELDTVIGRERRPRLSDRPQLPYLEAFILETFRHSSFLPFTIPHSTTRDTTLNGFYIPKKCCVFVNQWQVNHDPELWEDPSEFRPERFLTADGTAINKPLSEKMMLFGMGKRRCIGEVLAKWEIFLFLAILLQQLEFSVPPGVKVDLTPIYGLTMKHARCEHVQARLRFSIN
In short: (§1)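 Recombinant human CYP1A2, 2B6, 2C9, 2C19, 2D6 and 3A4 in baculovirus-infected insect-cell microsomes, assayed per kit instructions; test compound at 1 µM, percent inhibition.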

[5] = target: CYP3A4 (Homo sapiens, UniProt P08684); assay: Inhibition of recombinant human CYP3A4 expressed in baculovirus infected insect cell microsomes at 1 uM relative to control; assay type: ADME; in short: as §1
Chain of CYP3A4 (P08684 whole entry): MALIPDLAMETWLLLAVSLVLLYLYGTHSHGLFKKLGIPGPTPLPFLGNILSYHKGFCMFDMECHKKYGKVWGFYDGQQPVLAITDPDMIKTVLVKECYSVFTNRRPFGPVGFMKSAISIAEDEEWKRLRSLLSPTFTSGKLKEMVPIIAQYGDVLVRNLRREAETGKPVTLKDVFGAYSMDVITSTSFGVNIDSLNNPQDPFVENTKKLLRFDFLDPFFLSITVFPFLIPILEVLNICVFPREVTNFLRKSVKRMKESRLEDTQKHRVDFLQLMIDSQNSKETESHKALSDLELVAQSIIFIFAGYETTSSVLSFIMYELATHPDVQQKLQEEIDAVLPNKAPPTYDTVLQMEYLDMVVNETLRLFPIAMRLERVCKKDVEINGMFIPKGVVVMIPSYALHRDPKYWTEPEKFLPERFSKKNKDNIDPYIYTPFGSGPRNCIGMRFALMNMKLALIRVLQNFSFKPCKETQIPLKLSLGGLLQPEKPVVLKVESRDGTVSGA

[6] = Plasma concentration in Sprague-Dawley rat at 100 mg/kg, po administered as single dose after 1 hr by HPLC-MS/MS analysis; assay type: ADME, organism-based
In short: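 One female Sprague-Dawley rat dosed orally with a suspension in 0.5% porcine gelatin/5% mannitol in water, under 2% isoflurane. Tail-vein blood in citrate; plasma precipitated with acetonitrile containing diphenhydramine internal standard and quantified by HPLC-MS/MS.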

Structure (SMILES) | IC50 [1] [nM] | inhibition at 0.5 h, 2 µM [2] [%] | inhibition at 20 min, 2 µM [3] [%] | inhibition at 1 µM [4] [%] | inhibition at 1 µM [5] [%] | concentration at 1 h [6] [µM]
Cc1cncc(Cc2cc(-c3ccccc3)no2)c1 | 82 | ≤ 9 | ≤ 9 | 54 | 61 | 2.5
COc1cncc(Cc2cc(-c3ccccc3)no2)c1 | 27 | ≤ 9 | ≤ 9 | 23 | 33 | 19.7

Reference: ChEMBL document CHEMBL4014346, “Lead Optimization Generates CYP11B1 Inhibitors of Pyridylmethyl Isoxazole Type with Improved Pharmacological Profile for the Treatment of Cushing's Disease” (J Med Chem, 2017)
